In ChEMBL document CHEMBL4265907, “Design, synthesis and pharmacological evaluation of N4,N6-disubstituted pyrimidine-4,6-diamine derivatives as potent EGFR inhibitors in non-small cell lung cancer” (Eur J Med Chem, 2018):

Experiments:
[1] = target: Fibroblast growth factor receptor 1 (Homo sapiens) (UniProt P11362); experiment: Inhibition of N-terminal GST-tagged human FGFR1 cytoplasmic domain (398 to 822 residues) expressed in baculovirus expression system at […] using FAM-labeled peptide as substrate after 10 mins by mobility shift assay relative to control
Summary of the method: (§1)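 Caliper mobility-shift kinase assay. Kinase in kinase base buffer was preincubated with compound for 10 min at room temperature. FAM-labelled peptide and ATP at Km were then added, and the reaction ran at 28 °C until quenched with buffer. Screening concentration was 1 µM. Percent inhibition = (max − conversion)/(max − min) × 100, with DMSO as max and a low control as min.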

[2] = target: Vascular endothelial growth factor receptor 2 (Homo sapiens) (UniProt P35968); experiment: Inhibition of N-terminal GST-tagged human KDR cytoplasmic domain (790 to 1356 residues) expressed in baculovirus expression system at […] using FAM-labeled peptide as substrate after 10 mins by mobility shift assay relative to control; summary of the method: as §1
Chain of Vascular endothelial growth factor receptor 2 (Homo sapiens) (P35968 whole entry, the tested form may be a part): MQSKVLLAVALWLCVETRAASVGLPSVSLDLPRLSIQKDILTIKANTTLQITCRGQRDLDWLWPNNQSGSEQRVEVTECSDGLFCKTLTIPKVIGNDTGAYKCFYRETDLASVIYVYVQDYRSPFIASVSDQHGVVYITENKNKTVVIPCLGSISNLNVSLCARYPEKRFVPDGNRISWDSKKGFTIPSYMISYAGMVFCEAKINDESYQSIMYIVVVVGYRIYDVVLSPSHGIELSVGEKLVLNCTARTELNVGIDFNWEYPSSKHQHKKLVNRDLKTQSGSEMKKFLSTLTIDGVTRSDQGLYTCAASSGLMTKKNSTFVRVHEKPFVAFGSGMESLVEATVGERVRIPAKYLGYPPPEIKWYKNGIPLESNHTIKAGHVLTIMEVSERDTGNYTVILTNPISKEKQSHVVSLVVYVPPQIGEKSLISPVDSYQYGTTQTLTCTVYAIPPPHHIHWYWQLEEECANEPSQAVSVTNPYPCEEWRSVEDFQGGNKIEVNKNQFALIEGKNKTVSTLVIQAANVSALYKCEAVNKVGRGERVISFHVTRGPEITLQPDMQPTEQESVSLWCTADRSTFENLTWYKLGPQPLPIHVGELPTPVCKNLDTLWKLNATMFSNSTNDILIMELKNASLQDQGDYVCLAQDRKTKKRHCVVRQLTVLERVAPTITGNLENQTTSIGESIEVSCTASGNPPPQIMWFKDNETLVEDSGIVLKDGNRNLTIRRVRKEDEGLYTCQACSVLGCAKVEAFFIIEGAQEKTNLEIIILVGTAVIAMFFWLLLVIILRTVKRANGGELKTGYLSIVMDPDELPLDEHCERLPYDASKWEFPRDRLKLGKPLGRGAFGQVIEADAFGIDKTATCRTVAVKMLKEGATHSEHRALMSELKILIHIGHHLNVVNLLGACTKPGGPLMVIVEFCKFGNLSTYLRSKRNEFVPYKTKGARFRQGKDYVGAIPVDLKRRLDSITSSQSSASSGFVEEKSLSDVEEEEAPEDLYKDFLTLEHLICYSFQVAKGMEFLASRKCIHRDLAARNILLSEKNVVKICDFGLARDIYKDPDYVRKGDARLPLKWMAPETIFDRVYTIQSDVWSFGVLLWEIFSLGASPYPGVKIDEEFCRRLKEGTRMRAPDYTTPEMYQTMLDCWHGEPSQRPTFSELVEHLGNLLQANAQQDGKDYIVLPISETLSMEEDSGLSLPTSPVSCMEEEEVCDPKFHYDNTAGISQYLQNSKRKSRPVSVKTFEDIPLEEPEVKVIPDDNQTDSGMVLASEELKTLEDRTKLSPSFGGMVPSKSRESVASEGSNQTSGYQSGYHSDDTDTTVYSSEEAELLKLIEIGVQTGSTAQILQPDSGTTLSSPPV

Structure (SMILES) | inhibition [1] | inhibition [2]
COc1ccc(Nc2cc(NC(=O)c3ccccc3)ncn2)c([N+](=O)[O-])c1 | 5.2% | 8.9%
O=C(/C=C/c1ccc(F)cc1)Nc1cc(Nc2ccc(Cl)cc2Cl)ncn1 | -2.9% | 2.5%
COc1cccc(Nc2cc(NC(=O)CCC(=O)O)ncn2)c1 | 0.5% | 12.4%
CCOC(=O)CC(=O)Nc1cc(Nc2ccc(F)cc2)ncn1 | -1.1% | 1.7%
COc1cccc(Nc2cc(Nc3cccc(Br)c3)ncn2)c1 | – | 20.5%
O=C(/C=C/c1ccccc1)Nc1cc(Nc2ccc(O)cc2)ncn1 | -3.7% | 1.3%
COc1ccc(/C=C/C(=O)Nc2cc(N3CCOCC3)ncn2)cc1 | -4.8% | 7.3%
COc1ccc(OC)c(Nc2cc(Nc3ccc(Cl)cc3)ncn2)c1 | -8.2% | 6.5%
CCCC(C)OC(=O)CCC(=O)Nc1cc(Nc2cccc(Br)c2)ncn1 (configuration not stated) | -4.9% | 14.8%
Clc1ccc(Nc2cc(Nc3ccc(Cl)cc3)ncn2)cc1 | -1.3% | 8.5%
O=C(Nc1cc(Nc2ccc(Cl)cc2)ncn1)c1ccccc1 | -1.3% | -1.4%
CCOC(=O)CCCC(=O)Nc1cc(Nc2cc(OC)ccc2OC)ncn1 | -9.3% | 0.9%
CCOC(=O)CCC(=O)Nc1cc(NCCc2cccs2)ncn1 | – | 13.6%
COc1ccc(OC)c(Nc2cc(Nc3cc(OC)ccc3OC)ncn2)c1 | -2.7% | 13.6%
CCCC(C)OC(=O)CCC(=O)Nc1cc(Nc2cccc(C(=O)OC(C)CCC)c2)ncn1 (configuration not stated) | -5% | 4.9%
COc1ccc(Nc2cc(NC(=O)/C=C/c3ccccc3)ncn2)cc1 | 8.7% | 9.3%
O=C(Nc1cc(Nc2cccc(Cl)c2)ncn1)c1ccc(F)cc1 | 4.2% | -0.6%
CCOC(=O)c1ccc(Nc2cc(NC(=O)CCC(=O)O)ncn2)cc1 | -5.4% | 4.9%
CN1CCN(c2ccc(Nc3cc(NC(=O)CCC(=O)O)ncn3)cc2)CC1 | – | 18.8%
COc1ccc(Nc2cc(NC(=O)/C=C/c3ccc(F)cc3Br)ncn2)c([N+](=O)[O-])c1 | -2.3% | 11.3%
Clc1cccc(Nc2cc(Nc3cccc(Br)c3)ncn2)c1 | -3.6% | 20%

Structure (SMILES) | inhibition [1] | inhibition [2]
CCOc1ccc(Nc2cc(NC(=O)/C=C/c3ccc(OC)cc3)ncn2)cc1 | 0.7% | 20.4%
CC(C)OC(=O)CCC(=O)Nc1cc(Nc2ccc(C(=O)OC(C)C)cc2)ncn1 | -2.3% | 4.9%
CN1CCN(c2cc(NC(=O)/C=C/c3ccc(F)cc3)ncn2)CC1 | -6.1% | 7.7%
COc1cccc(Nc2cc(NC(=O)/C=C/c3ccccc3)ncn2)c1 | -0.4% | 9.3%
O=C(Nc1cc(Nc2ccc(N3CCOCC3)cc2)ncn1)c1ccc(F)cc1 | 3.5% | 1.7%
COc1cccc(Nc2cc(NC(=O)c3ccccc3)ncn2)c1 | -6% | -0.2%
O=C(/C=C/c1ccc(F)cc1Br)Nc1cc(N2CCOCC2)ncn1 | -7.1% | 5.7%
CCOC(=O)c1ccc(Nc2cc(Nc3ccc(C(=O)OCC)cc3)ncn2)cc1 | 0% | 3.7%
O=C(O)CCC(=O)Nc1cc(Nc2cccc(Br)c2)ncn1 | -5.3% | 19.2%
CCOC(=O)c1c(Nc2cc(NC(=O)CCC(=O)OC(C)C)ncn2)sc2c1CCCC2 | -4.1% | 16.4%
O=C(/C=C/c1ccc(F)cc1Br)Nc1cc(Nc2ccc(Cl)cc2Cl)ncn1 | -4.6% | 15.2%
COc1ccc(/C=C/C(=O)Nc2cc(N3CCN(C)CC3)ncn2)cc1 | -6.1% | 1.7%
COc1ccc(/C=C/C(=O)Nc2cc(Nc3ccc(Cl)cc3Cl)ncn2)cc1 | -4% | 6.1%
CCOc1ccc(Nc2cc(NC(=O)c3ccc(F)cc3)ncn2)cc1 | 5.9% | 5.3%
CCOc1ccc(Nc2cc(NC(=O)/C=C/c3ccccc3)ncn2)cc1 | 1.5% | 0.6%
Fc1ccc(Nc2cc(Nc3ccc(F)cc3)ncn2)cc1 | 0.5% | 16.8%
Fc1ccc(Nc2cc(Nc3ccc(Cl)cc3)ncn2)cc1 | 1.8% | 6.1%
Clc1cccc(Nc2cc(Nc3cccc(Cl)c3)ncn2)c1 | -9.8% | 0.6%
O=C(Nc1cc(Nc2cccc(Cl)c2)ncn1)c1ccccc1 | -5.8% | -6.2%
Clc1ccc(Nc2cc(Nc3cccc(Cl)c3)ncn2)cc1 | -3.4% | 7.3%
CCOC(=O)CCC(=O)Nc1cc(Nc2ccc(Cl)cc2)ncn1 | -3.6% | 22.5%

Structure (SMILES) | inhibition [1] | inhibition [2]
CC(C)OC(=O)CCC(=O)Nc1cc(Nc2ccc(F)cc2)ncn1 | -6.5% | 2.5%
Clc1ccc(Nc2cc(Nc3ccc4[nH]ncc4c3)ncn2)cc1 | -5.3% | -1.4%
Cc1ccc(Nc2cc(NC(=O)c3ccc(F)cc3)ncn2)cc1 | -4.8% | 10.9%
CCOC(=O)CCC(=O)Nc1cc(Nc2ccc(S(N)(=O)=O)cc2)ncn1 | -3.6% | 7.7%
CCOC(=O)CCC(=O)Nc1cc(Nc2cc(OC)ccc2OC)ncn1 | -8.8% | 9.7%
COc1ccc(Nc2cc(NC(=O)/C=C/c3ccccc3)ncn2)c([N+](=O)[O-])c1 | -4.9% | 2.5%
COc1cccc(Nc2cc(Nc3ccc(Cl)cc3)ncn2)c1 | -4% | 12.8%
CCOC(=O)CCC(=O)Nc1cc(Nc2ccc(C(=O)OCC)cc2)ncn1 | -4.6% | 6.5%
O=C(/C=C/c1ccc(F)cc1)Nc1cc(Nc2ccc(Cl)cc2)ncn1 | 3.1% | 10.1%
CCOC(=O)CCC(=O)Nc1cc(Nc2cccc(C(=O)OCC)c2)ncn1 | 2.6% | 19.7%
O=C(/C=C/c1ccccc1)Nc1cc(Nc2ccc(N3CCOCC3)cc2)ncn1 | -0.3% | -5%
O=C(/C=C/c1ccc(F)cc1Br)Nc1cc(Nc2ccc(N3CCOCC3)cc2)ncn1 | -2.8% | 0.6%
CCOc1cccc(Nc2cc(NC(=O)c3ccc(F)cc3)ncn2)c1 | 2.2% | 6.1%
COc1ccc(Nc2cc(NC(=O)c3ccc(F)cc3)ncn2)cc1 | 0.5% | -3.4%
COc1cccc(Nc2cc(NC(=O)c3ccc(F)cc3)ncn2)c1 | 4.3% | 20.8%
O=C(Nc1cc(N2CCOCC2)ncn1)c1ccccc1 | -1.8% | 10.1%
O=C(O)CCCC(=O)Nc1cc(Nc2ccccc2Br)ncn1 | -9.3% | 16.8%
CN1CCN(c2cc(NC(=O)CCCC(=O)O)ncn2)CC1 | -2.3% | 13.6%
O=C(O)CCC(=O)Nc1cc(Nc2cccc(C(=O)O)c2)ncn1 | – | 10.9%
O=C(O)CCC(=O)Nc1cc(Nc2cccc(Cl)c2)ncn1 | -3.6% | 0.6%
O=C(/C=C/c1ccc(F)cc1)Nc1cc(Nc2ccc(N3CCOCC3)cc2)ncn1 | -3.9% | 1.3%
